MPTP inh: mitochondrial permeability transition pore inhibitors, primary screen, biochemical, isolated mouse mitochondria, absorbance | Ca2+ swelling absorbance, 30 min | inhibition, % at 10 µM | 360,000 compounds, 1.4% hits | AID 602449, 2012;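 active = inhibition of 50% or more, scaled per plate between neutral and stimulator controls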;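 note: 0% = DMSO wells given calcium and 100% = 1 mM EGTA wells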
GRIN3A LBD mod: binders of NR3A ligand-binding domain, primary screen, biophysical, differential scanning fluorimetry, uHTS | Glutamate receptor ionotropic, NMDA 3A (GRIN3A) ligand-binding domain | NR3A LBD differential scanning fluorimetry, Tm shift; 0% = protein alone, 100% = glycine-bound protein | Tm shift relative to glycine control, % at 25 µM | 340,000 compounds, 2.5% hits;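 active = melting temperature shift of at least 10% of the positive control shift, at one fixed dose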
SENP1 FRET inh: human SENP1 catalytic domain inhibitors, primary screen, biochemical, FRET, uHTS | Sentrin-specific protease 1 (Homo sapiens), Q9P0U3 | recombinant SENP1 catalytic domain, CyPet-SUMO1-YPet FRET cleavage | inhibition, % at 10 µM | 360,000 compounds, 0.21% hits;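 active = inhibition at least 30% at 10 µM, raw YFP signal under a set limit, fluorescence ratio 0.5 to 1.5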;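 note: 0% = enzyme with DMSO and 100% = no enzyme wells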
Target sequence (Q9P0U3 419-644 limits assumed): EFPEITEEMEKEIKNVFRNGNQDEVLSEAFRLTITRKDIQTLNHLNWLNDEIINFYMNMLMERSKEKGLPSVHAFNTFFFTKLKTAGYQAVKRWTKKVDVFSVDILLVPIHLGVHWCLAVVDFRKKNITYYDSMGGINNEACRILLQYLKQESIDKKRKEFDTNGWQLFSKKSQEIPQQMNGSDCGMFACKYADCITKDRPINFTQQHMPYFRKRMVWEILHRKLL
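material = recombinant human SENP1 catalytic domain, His6-tagged | quantity = 20 pM enzyme | reagent = 25 nM SUMO1 FRET substrate | compound dosing = 10 µM single point, 0.5% DMSO | timing = 50 min enzyme reaction, room temperature, light-protected | detection = FRET, CFP and YFP emission | control set = no-enzyme low, enzyme-DMSO high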
EBI2 antag: EBI2 receptor antagonists, beta-arrestin recruitment, primary screen, cell-based, luminescence, 7a,25-OHC stimulation, uHTS. AID 651636, 2012. 360,000 compounds, 0.81% hits. G-protein coupled receptor 183 (Homo sapiens), P32249. inhibition, % at 5 µM. 7a,25-OHC stimulated; in the data active = inhibition above about 38%;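 note: enzyme fragment complementation signal reports receptor beta-arrestin coupling in cells; 0% = agonist plus DMSO wells and 100% = wells without agonist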
Target sequence (P32249 whole entry, looked up, the tested form may be a part): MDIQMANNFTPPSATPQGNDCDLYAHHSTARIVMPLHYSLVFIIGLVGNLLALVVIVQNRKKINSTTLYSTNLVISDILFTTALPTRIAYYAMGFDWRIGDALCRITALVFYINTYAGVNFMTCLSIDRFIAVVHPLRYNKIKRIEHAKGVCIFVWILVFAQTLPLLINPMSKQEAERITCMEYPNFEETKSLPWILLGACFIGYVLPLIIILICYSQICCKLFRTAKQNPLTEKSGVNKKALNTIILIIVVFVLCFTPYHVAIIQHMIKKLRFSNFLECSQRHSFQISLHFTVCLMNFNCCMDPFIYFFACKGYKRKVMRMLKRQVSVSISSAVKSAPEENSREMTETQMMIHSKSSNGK
Starred values were filed as active, the others as inactive; . = no result shown. Rows were chosen to be rich in hits. Some 4.4% of all compounds tested hit in one or more screens of this group.

SMILES	MPTP inh	GRIN3A LBD mod	SENP1 FRET inh	EBI2 antag
Cc1cccc(C(=O)Nc2ccc(C(=O)Nc3ccc(O)cc3)cc2)c1	1	38*	2	-4
CCOC(CC(=O)NNC(=O)c1c(-c2c(Cl)cccc2Cl)noc1C)OCC	1	1	2	5
O=C(CSc1nnc2c(n1)[nH]c1ccc(S(=O)(=O)N3CCOCC3)cc12)Nc1ccc(F)c(F)c1	4	35*	-1	1
O=C(NCCNC(=O)Nc1ccc(Cl)cc1)Nc1ccc(Cl)cc1	4	22*	1	-8
Cn1cc2cc(NC(N)=S)ccc2n1	0	-1	0	-8
Cc1onc(-c2ccccc2)c1C(=O)NCc1ccc(F)cc1	3	11*	1	8
N=c1oc2cc(O)ccc2cc1C(=O)Nc1ccc(Cl)cc1	4	20*	-21	-7
CNc1nc2c(-c3ccc(Cl)cc3)nnn2c2ccccc12	3	3	-51	17
COc1ccc(NC(=O)NCCc2cccc(Cl)c2)cc1OC	3	16*	0	3
Cc1ccc(Nc2nnc(SCC(=O)N(C)C3CCS(=O)(=O)C3)s2)cc1 (stereo unspecified)	0	-1	0	15
Cc1ccc(C(=O)Nc2nnc(-c3ccc(C(C)(C)C)cc3)s2)cc1	-1	10*	-2	-4
COc1ccccc1OCCNC(=O)C(c1ccccc1)c1ccccc1	3	1	0	8
CN(C(=O)COC(=O)c1ccccc1Nc1ccccc1)c1c(N)n(Cc2ccccc2)c(=O)[nH]c1=O	-4	24*	-6	0
O=C(Cn1c2c(sc1=O)C1c3ccccc3OCC1CS2)Nc1ccc(Cl)cc1 (stereo unspecified)	4	13*	-14	6
CCN1CC(c2ccccc2)C(c2ccc(Cl)cc2)=N1 (stereo unspecified)	5	12*	-1	15
O=C(COC(=O)C1CCN(c2ccc(C(F)(F)F)cn2)CC1)Nc1ccc(Cl)cc1	2	24*	2	-4
COc1cc(/C=C2\SC(=S)N(CCC(=O)Nc3ccc(O)cc3)C2=O)cc(OC)c1OC	0	-9	14	17
CN1CCN(c2nc(C#N)cc(-c3ccccc3)n2)CC1	1	11*	1	-2
CCN1CCN(C(=O)c2ccc3c(c2)N(Cc2ccc(C)cc2)CCS3)CC1	2	1	3	-2
Cc1nn(C2CCS(=O)(=O)C2)c(C)c1CN(C)C(=O)c1ccccc1 (stereo unspecified)	-1	0	1	-11
N#CCC(=O)Nc1ccc(C(=O)OCC(=O)Nc2ccc3ccccc3c2)cc1	1	30*	-16	30
C/C(CC(=O)Nc1ccc(C)c(Cl)c1)=N\NC(=O)c1ccco1	0	1	-1	-12
CC(=O)Nc1nc2cc([N+](=O)[O-])ccc2s1	-3	0	1	-7
O=C(NC(=S)Nc1nc(-c2ccccc2)cs1)c1ccco1	4	16*	-1	2
NC(=O)[C@H]1CC2(CC(c3cccc(NC(=O)CC(c4ccccc4)c4ccccc4)c3)=NO2)CN1C(=O)CC(c1ccccc1)c1ccccc1 (stereo partly specified)	1	17*	-1	8
SMILES	MPTP inh	GRIN3A LBD mod	SENP1 FRET inh	EBI2 antag
COc1ccccc1N1CCN(C(=O)c2ccc3nc(-c4ccco4)c(-c4ccco4)nc3c2)CC1	1	-2	-24	-8
Cc1cc([N+](=O)[O-])ccc1NC(=O)Cc1ccc(F)cc1	3	2	-2	2
CCO[C@H]1OC(C(=O)O)=C[C@@H](c2cn(C(C)=O)c3ccccc23)[C@@H]1CCCO	-2	13*	1	-12
O=C(Cc1ccc(Br)cc1)Nc1ccccc1Sc1ccccc1	12	19*	2	31
CCC(C)NC(=O)c1ccc2nc(Cc3ccc(OC)cc3)oc2c1 (stereo unspecified)	0	0	2	2
Cc1ccccc1C(=O)c1c[nH]c(C(=O)NCc2cccs2)c1	-4	3	1	7
Cc1onc(-c2ccccc2)c1C(=O)NCc1ccccc1F	1	-2	-1	4
CC(=O)N(C)c1ccc(NC(=O)Nc2ccc(C)cc2)cc1	-1	-2	1	0
COc1ccc(-c2nn(-c3ccccc3)cc2/C=N/NC(N)=S)cc1OC	0	19*	1	9
CCOc1ccccc1/C=N/N1CCN(Cc2ccccc2)CC1	0	-1	1	-8
CCOc1cc(/C=N/NC(=O)Cn2nc([N+](=O)[O-])cc2C)cc(Br)c1OCc1ccccc1C	15	13*	3	20
CCOC(=O)Nc1ccc2c(C)cc(=O)oc2c1	-1	-1	1	-5
COc1cccc(CC(O)CC2c3c(cc4c(c3OC)OCO4)CCN2C)c1 (stereo unspecified)	2	3	-4	-5
O=C(Nc1ccc(-c2nc3cccnc3s2)cc1)c1ccc(Br)o1	0	20*	-14	2
O=C1COC(c2ccccc2)C2CCCCN12 (stereo unspecified)	2	16*	5	3
Cc1ccc(CNC(=O)c2[nH]c(C(F)(F)F)nc2-c2ccccc2)cc1	-1	.	1	2
FC(F)(F)c1cc(-c2ccccc2)nc(N2CCCCCC2)n1	7	11*	0	-5
Cc1cc2n(n1)C(c1c[nH]c3ccccc13)Nc1ccccc1-2 (stereo unspecified)	6	32*	-14	0
CCOC(=O)C1=CN(CC2CCCCC2)CCC1=O	-1	4	1	-10
CC(Nc1nc(-c2ccccc2O)nc2ccccc12)c1ccccc1 (stereo unspecified)	20	22*	0	22
COc1cc2c(cc1OC)C(c1ccc(-c3cc(Cl)ccc3Cl)o1)=NCC2	32	-11	-37	62*
COc1ccc2c3n(nc2c1)CCN=C3c1cc(Cl)c(N)c(Cl)c1	0	-2	0	35
O=C1N=C(N2CCCC2)S/C1=C\c1ccccc1	-3	4	1	0
Cc1ccc(C)c(-n2c(SCC(=O)Nc3nonc3C)nnc2-c2ccoc2C)c1	-7	0	-3	2
COc1ccc(CNC(=O)CN(C(=O)CCC(=O)Nc2nccs2)c2ccc(C)cc2)cc1	-1	-1	1	-1
O=C(N/N=C/C=C/c1ccc2c(c1)OCO2)c1ccc([N+](=O)[O-])cc1	-1	-2	1	4
Cc1cc(Cl)ccc1OCC(=O)N1CCCCC1	-2	1	0	8
C=C(C)COc1ccc2c(C)c(CC(=O)N3C[C@H]4C[C@@H](C3)c3cccc(=O)n3C4)c(=O)oc2c1C	0	1	-4	-2
Cn1cc(/C=C2\SC(=S)N(NC(=O)c3ccccc3Cl)C2=O)c2ccccc21	0	12*	-27	14
Cc1cccc(/C=N/NC(=O)c2cc(-c3cccnc3)nc3ccccc23)c1	-3	1	2	-2

Assay outcomes from PubChem BioAssay.
